These results are taken from ChEMBL document CHEMBL4699630, “Discovery of novel pyrazolo[3,4-b]pyridine scaffold-based derivatives as potential PIM-1 kinase inhibitors in breast cancer MCF-7 cells” (Bioorg Med Chem, 2020).

The subject of assay [1] is MCF7. Briefly: Cytotoxicity against ERalpha-dependent human MCF7 cells assessed as reduction in cell viability incubated for 48 hrs by MTT assay. Format: functional, cell-based. The note with it: MCF7, 48 h. The essentials:
(§1)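 Cells grown by standard culture protocols, then exposed for 48 h to serial concentrations (0.1, 1, 10, 100, 1000; unit not given) of each compound. Survival read by absorbance at 570 nm and expressed as % viability = A sample/A control ×100. IC50 fitted from concentration versus % survival; mean ± SEM of three independent values.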

Another assay has as its system MDA-MB-231. The assay is described as follows: Cytotoxicity against Non-ERalpha-dependent human MDA-MB-231 cells assessed as reduction in cell viability incubated for 48 hrs by MTT assay. In kind it is functional, cell-based. The note with it: MDA-MB-231, 48 h. A digest of the protocol: as §1
On the technique in general: Formazan colour is commonly taken as a measure of viable cells.

A further assay concerns MCF-10A. The assay is described as follows: Cytotoxicity against human MCF-10A cells assessed as reduction in cell viability incubated for 48 hrs by MTT assay. Format: cell-based. The essentials: as §1
For assay [2], the target named is Serine/threonine-protein kinase pim-1 (Homo sapiens, UniProt P11309). Briefly: Inhibition of recombinant human GST-tagged PIM1 by ELISA. The essentials:
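PIM-1 kinase activity measured with the HTScan Pim-1 kinase assay kit, following the kit instructions. Compounds dissolved in DMSO and tested at four serial concentrations; IC50 derived from these.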

The subject of assay [3] is MCF7. Briefly: Induction of apoptosis in human MCF7 cells assessed as increase in necrotic cells at 5.61 uM incubated for 48 hrs by Annexin V-FITC/propidium iodide staining based flow cytometric analysis relative to control. In kind it is functional. In general terms: In flow cytometry, cells or beads pass a laser one at a time.
Assay [4] relates to MCF7. Briefly: Induction of apoptosis in human MCF7 cells assessed as fold increase in caspase-3 gene expression at 5.61 uM incubated for 48 hrs by RT-PCR analysis relative to control. Format: functional.
Assay [5] can be described thus: Upregulation of PUMA gene expression in human MCF7 cells at 5.61 uM incubated for 48 hrs by RT-PCR analysis relative to control. In kind it is functional.
A short description of assay [6]: Downregulation of PIM1 gene expression in human MCF7 cells at 5.61 uM incubated for 48 hrs by RT-PCR analysis relative to control. In kind it is functional.
A short description of assay [7]: Upregulation of P53 gene expression in human MCF7 cells at 5.61 uM incubated for 48 hrs by RT-PCR analysis relative to control. Format: functional.
Assay [8] concerns MCF7. Briefly: Induction of cell cycle arrest in human MCF7 cells assessed as accumulation of cells at preG1 phase at 5.61 uM incubated for 48 hrs by propidium iodide staining based flow cytometric analysis (reference value: 1.64 %). In kind it is functional.
The subject of assay [9] is MCF7. Briefly: Induction of apoptosis in human MCF7 cells assessed as fold decrease in BCL2 gene expression at 5.61 uM incubated for 48 hrs by RT-PCR analysis relative to control. In kind it is functional.
The subject of assay [10] is MCF7. The assay is described as follows: Induction of apoptosis in human MCF7 cells assessed as increase in total apoptotic cells at 5.61 uM incubated for 48 hrs by Annexin V-FITC/propidium iodide staining based flow cytometric analysis relative to control. In kind it is functional.
The test system of assay [11] is MCF7. The assay is described as follows: Induction of cell cycle arrest in human MCF7 cells assessed as accumulation of cells at G2/M phase at 5.61 uM incubated for 48 hrs by propidium iodide staining based flow cytometric analysis (reference value: 12.26 %). In kind it is functional.
Assay [12] deals with MCF7. Briefly: Induction of apoptosis in human MCF7 cells assessed as late apoptotic cells at 5.61 uM incubated for 48 hrs by Annexin V-FITC/propidium iodide staining based flow cytometric analysis (reference value: 0.16 %). Format: functional.
Assay [13] deals with MCF7. Briefly: Induction of apoptosis in human MCF7 cells assessed as early apoptotic cells at 5.61 uM incubated for 48 hrs by Annexin V-FITC/propidium iodide staining based flow cytometric analysis (reference value: 0.43 %). In kind it is functional.
In assay [14] the test system is MCF7. Briefly: Induction of cell cycle arrest in human MCF7 cells assessed as accumulation of cells at G0/G1 phase at 5.61 uM incubated for 48 hrs by propidium iodide staining based flow cytometric analysis (reference value: 43.92 %). Format: functional.
Assay [15] deals with MCF7. Briefly: Induction of apoptosis in human MCF7 cells assessed as fold increase in caspase-9 gene expression at 5.61 uM incubated for 48 hrs by RT-PCR analysis relative to control. Format: functional.
Assay [16] deals with MCF7. The assay is described as follows: Induction of apoptosis in human MCF7 cells assessed as necrotic cells at 5.61 uM incubated for 48 hrs by Annexin V-FITC/propidium iodide staining based flow cytometric analysis (reference value: 1.05 %). Format: functional.
Assay [17] can be described thus: Upregulation of MDM2 gene expression in human MCF7 cells at 5.61 uM incubated for 48 hrs by RT-PCR analysis relative to control. Format: functional.

Where only a bound is given, the exact number is not on record here.

The IC50 is the concentration that gives 50% inhibition.

Serine/threonine-protein kinase pim-1, sequence (P11309 whole entry): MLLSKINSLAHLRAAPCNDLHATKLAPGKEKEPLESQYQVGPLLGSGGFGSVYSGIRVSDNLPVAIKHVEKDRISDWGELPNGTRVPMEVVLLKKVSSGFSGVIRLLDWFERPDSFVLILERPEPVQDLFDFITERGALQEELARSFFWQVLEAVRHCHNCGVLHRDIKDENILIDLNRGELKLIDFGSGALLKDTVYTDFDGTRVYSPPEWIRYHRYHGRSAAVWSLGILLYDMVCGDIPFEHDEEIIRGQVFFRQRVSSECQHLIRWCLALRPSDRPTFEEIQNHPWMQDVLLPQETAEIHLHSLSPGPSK

For `N#Cc1c(N)nc2nn3c4ccc5ccccc5c4nnc3c2c1-c1ccc(-c2c(C#N)c(N)nc3nn4c(nnc5ccc6ccccc6c54)c23)cc1`, the concentration for half-maximal inhibition (IC50) came to 11.4 µM in the assay on MCF7 [1] and 43.7 µM in the assay with MDA-MB-231.

For `CC(=O)c1nnc2c3c(-c4ccccc4Cl)c(C#N)c(O)nc3nn2c1C`, the IC50 in the assay with MCF7 [1] turned out to be 14.8 µM; in the assay with MDA-MB-231, 20.8 µM.

For the compound `N#Cc1c(N)nc2[nH]nc(N)c2c1-c1ccc(-c2c(C#N)c(N)nc3[nH]nc(N)c23)cc1`, the results for the IC50 in the assay with MCF-10A, with MCF7 [1] and in the assay on MDA-MB-231 were 43.6 µM, 17.9 µM and 35.7 µM, respectively.

`N#Cc1c(-c2ccccc2Cl)c2c(nn3c4ccc(O)cc4nnc23)[nH]c1=O`: the IC50 is not below 50 µM in the assay with MCF-10A, 0.112 µM in assay [2], 10 µM in the assay on MCF7 [1] and 24.7 µM with MDA-MB-231.

Take `N#Cc1c(N)nc(Sc2ccccc2)c(C#N)c1-c1ccc(-c2c(C#N)c(N)nc(Sc3ccccc3)c2C#N)cc1`: the values for the half-maximal inhibitory concentration (IC50) with MCF-10A and in the assay with MCF7 [1] were 48.7 µM and 16.8 µM, respectively.

For the compound `N#Cc1nnc2c3c(-c4ccccc4Cl)c(C#N)c(O)nc3nn2c1O`, the IC50 in the assay on MCF7 [1] was 27.5 µM; in the assay on MDA-MB-231 it was 10.6 µM.

With `N#Cc1c(N)nc2[nH]nc(N)c2c1-c1ccccc1Cl`, the IC50 in the assay on MCF-10A stood at 20.6 µM; in the assay on MCF7 [1] it was 36.6 µM.

On to `N#Cc1c(-c2ccccc2Cl)c2c(N/N=C3\C=CC(=O)c4ccccc43)n[nH]c2[nH]c1=O`, for which the IC50 in the assay with MCF-10A was not below 50 µM; in assay [2], 0.095 µM; in the assay with MCF7 [1] it was 8.71 µM; in the assay with MDA-MB-231, not below 50 µM.

With `N#Cc1c(N)nc2[nH]nc(N)c2c1-c1cccc(Cl)c1`, the IC50 in the assay with MCF7 [1] is not below 50 µM.

On to `Cn1nc(N)c2c(-c3ccccc3Cl)c(C#N)c(N)nc21`, for which, in the assay with MCF-10A, the IC50 is 53.7 µM.

As for `N#Cc1c(-c2ccccc2Cl)c2c(nn3c4ccc5ccccc5c4nnc23)[nH]c1=O`, the values for the half-inhibitory concentration (IC50) in the assay with MCF7 [1] and with MDA-MB-231 were not below 50 µM and 9.76 µM, respectively.

For `N#Cc1nnc2c3c(-c4ccccc4Cl)c(C#N)c(=O)[nH]c3nn2c1N`, the IC50 with MCF-10A is not below 50 µM; in [2], 0.043 µM; with MCF7 [1], 6.98 µM; with MDA-MB-231, not below 50 µM.

Take `CCOC(=O)c1nnc2c3c(-c4ccccc4Cl)c(C#N)c(=O)[nH]c3nn2c1O`: the concentration for half-maximal inhibition (IC50) with MCF-10A was 46.8 µM; in assay [2] it was 0.026 µM; in the assay on MCF7 [1], 5.61 µM; in the assay with MDA-MB-231, 38.7 µM. Besides, the “fold change (FC)” value stood at 10.5 with MCF7 [3]; 7.9 with MCF7 [4]; 6.32 in [5]; 0.25 in [6]; 4.2 in [7]; 0.41 in the assay on MCF7 [9]. In addition, the “fold change (FC)” value is 19.17 in the assay with MCF7 [10], 6.56 with MCF7 [15] and 3.9 in [17]. Besides, the Activity stood at 31.25% in the assay on MCF7 [8]; 34.58% with MCF7 [11]; 16.29% in the assay with MCF7 [12]; 3.93% with MCF7 [13]; 35.66% in the assay on MCF7 [14]; 11.03% in the assay on MCF7 [16].

On to `Cn1nc(N)c2c(-c3ccc(-c4c(C#N)c(N)nc5c4c(N)nn5C)cc3)c(C#N)c(N)nc21`, for which the IC50 in the assay with MCF-10A and in the assay with MCF7 [1] was not below 50 µM throughout.

`N#Cc1c(O)nc2nn3c4cc(O)ccc4nnc3c2c1-c1ccccc1Cl`: the IC50 with MCF-10A was not below 50 µM; in [2] it was 0.087 µM; in the assay with MCF7 [1] it was 9.12 µM; in the assay on MDA-MB-231 it was 39.5 µM.

With `O=c1[nH]cc(F)c(=O)[nH]1` [FLUOROURACIL], the figures for the IC50 with MCF-10A, with MCF7 [1] and with MDA-MB-231 were 39.7 µM, 5.8 µM and 15.7 µM, respectively.
